Laboratory results taken from ChEMBL document CHEMBL1177808, “Benzofuran-substituted urea derivatives as novel P2Y(1) receptor antagonists” (Bioorg Med Chem Lett, 2010).

Columns and labels:
[1] = target: T1, P2Y purinoceptor 1 (Homo sapiens, UniProt P47900); experiment: Antagonist activity at P2Y1 expressed in HEK293 cells by FLIPR assay; format: functional, cell-based
Procedure, shortened: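 HEK-293 MSRII cells (endogenous P2Y1) grown in DMEM/F12 with 10% FBS, plated 20,000/well, cultured 48 h. Loaded with calcium 3 dye in HBSS pH 7.4 plus 2.5 mM probenecid, 1 h, 37 °C. Calcium flux read on FLIPR; IC50 from non-linear regression; at least three determinations.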

[2] = target: T1, P2Y purinoceptor 1; experiment: Displacement of [33P]2-MeS-ADP from human P2Y1 receptor expressed in human U2OS cells at 10 uM by scintillation counting; format: cell-based
Procedure, shortened: (§1)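 Membranes from BacMam-transduced U2OS cells expressing human P2Y1, 0.5 µg prebound to 0.5 mg WGA-SPA beads. Radioligand 150 pM [33P]-2-MeS-ADP in 15 mM Hepes, 145 mM NaCl, 0.1 mM MgCl2, 5 mM EDTA, 5 mM KCl, with test compound dilutions or DMSO. Incubated 1 h at room temperature, centrifuged at 2000g, SPA counts read. At least three determinations.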

[3] = tested on: Platelet; experiment: Inhibition of ADP-mediated alpha granule release in human platelet assessed as inhibition of P-selectin expression at 10 uM by flow cytometry; format: functional
Procedure, shortened: (§2)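 Human PRP from drug-free volunteers (EDTA 10 mM, 300g 4 min), diluted 1:50 in Hepes-modified Tyrode's buffer pH 7.4. Compound or DMSO added, then immediately ADP 300 nM for 5 min. PE-anti-CD62P for 15 min, fixed 30 min in 2% paraformaldehyde, P-selectin read by flow cytometry.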

[4] = target: T1, P2Y purinoceptor 1; experiment: Displacement of [33P]2-MeS-ADP from human P2Y1 receptor expressed in human U2OS cells by scintillation counting; format: cell-based; procedure, shortened: as §1
[5] = tested on: Platelet; experiment: Inhibition of ADP-mediated alpha granule release in human platelet assessed as inhibition of P-selectin expression by flow cytometry; format: functional, cell-based; procedure, shortened: as §2

T1 sequence (P47900 whole entry): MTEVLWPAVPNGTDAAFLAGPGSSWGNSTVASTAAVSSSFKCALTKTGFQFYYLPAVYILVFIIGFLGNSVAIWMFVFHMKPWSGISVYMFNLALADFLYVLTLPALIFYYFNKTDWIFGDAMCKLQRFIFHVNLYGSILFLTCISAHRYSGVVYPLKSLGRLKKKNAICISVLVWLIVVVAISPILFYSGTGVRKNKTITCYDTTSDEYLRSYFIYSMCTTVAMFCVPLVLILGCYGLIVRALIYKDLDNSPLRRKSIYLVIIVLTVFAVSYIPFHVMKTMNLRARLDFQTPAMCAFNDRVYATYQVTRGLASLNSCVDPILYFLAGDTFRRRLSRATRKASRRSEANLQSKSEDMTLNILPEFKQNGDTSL

| SMILES | IC50 [1] [nM] | inhibition [2] [%] | Ki [4] [nM] | IC50 [5] [nM] | inhibition at 10 µM [3] [%] |
| --- | --- | --- | --- | --- | --- |
| CCCCCc1ccc(NC(=O)Nc2cccc3cc(-c4ccccc4C(C)C)oc23)cc1 | 630 | – | 140 | – | – |
| CCCCOc1ccc(NC(=O)Nc2cccc3cc(-c4ccccc4C(C)C)oc23)cc1 | 2000 | – | 640 | – | – |
| O=C(Nc1ccc(OC(F)(F)F)cc1)Nc1cccc2cc(-c3ccccc3Cl)oc12 | > 25000 | – | – | – | – |
| CC(C)Oc1ccccc1-c1cc2cccc(NC(=O)Nc3ccc(OC(F)(F)F)cc3)c2o1 | > 25000 | – | – | – | – |
| O=C(Nc1ccc(OC(F)(F)F)cc1)Nc1cccc2cc(-c3cccc(C(F)(F)F)c3)oc12 | > 25000 | – | – | – | – |
| CC(C)(C)c1ccccc1-c1cc2cccc(NC(=O)Nc3ccc(OC(F)(F)F)cc3)c2o1 | 4000 | – | 400 | – | – |
| O=C(Nc1ccc(OC(F)(F)F)cc1)Nc1cccc2cc(-c3ccccc3C(F)(F)F)oc12 | 6300 | – | 2500 | – | – |

More lines, main results first:

| IC50 [1] [nM] | inhibition [2] [%] | Ki [4] [nM] | IC50 [5] [nM] | SMILES | inhibition at 10 µM [3] [%] |
| --- | --- | --- | --- | --- | --- |
| 1600 | 69 | – | – | Cc1ccc(NC(=O)Nc2cccc3cc(-c4ccccc4C(C)C)oc23)cc1C(F)(F)F | 79 |
| 4000 | – | 600 | – | CC(C)c1ccccc1-c1cc2cccc(NC(=O)Nc3ccc(OC(F)(F)F)cc3)c2o1 | 49 |
| 5000 | 60 | – | – | CC(C)c1ccccc1-c1cc2cccc(NC(=O)Nc3cccc(C(F)(F)F)c3)c2o1 | – |
| 2000 | – | 760 | – | CC(C)c1ccccc1-c1cc2cccc(NC(=O)Nc3ccc(Cl)cc3)c2o1 | – |
| 15800 | – | – | – | CC(C)c1ccccc1-c1cc2cccc(NC(=O)Nc3ccc(N(C)C)cc3)c2o1 | – |
| 1300 | 72 | – | 300 | CC(C)c1ccccc1-c1cc2cccc(NC(=O)Nc3ccc(C(C)(C)C)cc3)c2o1 | 100 |
